The values below come from ChEMBL document CHEMBL4814064, “Azetidinimines as a novel series of non-covalent broad-spectrum inhibitors of β-lactamases with submicromolar activities against carbapenemases KPC-2 (class A), NDM-1 (class B) and OXA-48 (class D)” (Eur J Med Chem, 2021).

The structures appear in SMILES notation.

Data set [1] in a line: Inhibition of NDM-1 (unknown origin). Further details: species or system Bacteria.
Data set [2] in a line: Inhibition of NDM-1 (unknown origin) expressed in Escherichia coli BW25113deltabamBdeltatolC mutant using nitrocefin as substrate by colorimetric analysis. Also noted: species or system Bacteria.
Data set [3] in a line: Inhibition of Escherichia coli NTBC121 NDM-1 by UV absorbance analysis.
In data set [4] the test system is Escherichia coli. The data set can be described thus: Potentiation of imipenem-induced antibacterial activity against Escherichia coli clinical isolate GUE expressing NDM-1 assessed as imipenem MIC at 50 uM incubated for 18 to 24 hrs by broth microdilution method (reference value: 16 ug/ml). It is filed as functional. As to conditions: time 18-24 hrs.
For data set [5], the system named is Escherichia coli. Briefly: Potentiation of imipenem-induced antibacterial activity against Escherichia coli clinical isolate GUE expressing NDM-1 assessed as imipenem MIC at 20 uM incubated for 18 to 24 hrs by broth microdilution method (reference value: 16 ug/ml). It is filed as functional. As to conditions: time 18-24 hrs.
Data set [6] can be described thus: Inhibition of NDM-1 (unknown origin) expressed in Escherichia coli BL21 (DE3) incubated for 3 mins by spectrophotometric analysis. Also noted: species or system Bacteria. The conditions noted are these: read-out: Ki. Summed up: (§1)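 NDM-1 (1 nM, His-tagged, expressed in E. coli BL21(DE3) with 1 mM IPTG for 3 h at 37 °C, purified, kept with 50 µM ZnSO4). Run in 100 mM phosphate pH 7 with 50 µM ZnSO4, 3 min enzyme–inhibitor preincubation, then 100 µM imipenem. Initial rates at 297 nm over 600 s, 25 °C. Triplicate seven-point IC50 converted to Ki (Cheng–Prusoff); percent inhibition at 10 µM.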

For another data set, the system named is MRC5. The data set can be described thus: Cytotoxicity against human MRC-5 cells assessed as reduction in cell viability measured after 72 hrs by MTS assay. As to conditions: MRC5, 72 h. It is filed as cell-based. Summed up: (§2)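 Cells grown at 37 °C in 5% CO2: MRC-5 in DMEM and HCT116 in RPMI 1640, each with 10% FCS and 1% glutamine. Seeded at 2.5 × 10³ cells/well, dosed after 24 h, exposed 72 h, then read at 490 nm after 2 h with reagent. IC50 = concentration halving absorbance versus untreated; triplicate.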

Data set [7] concerns the target Class A carbapenemase KPC-2 (Escherichia coli, UniProt A8DS27). The data set can be described thus: Inhibition of KPC-2 (unknown origin) expressed in Escherichia coli BL21 (DE3) incubated for 3 mins by spectrophotometric analysis. As to conditions: read-out: Ki. A digest of the protocol:
(§3)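 Preincubated 3 min with inhibitor in 100 mM phosphate pH 7. Imipenem 100 µM; hydrolysis followed at 297 nm for 600 s at 25 °C. IC50 from seven concentrations in triplicate; Ki by Cheng–Prusoff. Percent inhibition read at 10 µM.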

The subject of data set [8] is Bacteria. The data set can be described thus: Inhibition of VIM-1 (unknown origin) expressed in Escherichia coli BL21(DE3) at 10 uM. Summed up: (§4)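 Enzymes cloned into pET41b from clinical enterobacterial DNA and expressed in E. coli BL21(DE3) overnight at 22 °C with 0.2 mM IPTG. His-tag affinity then Superdex 75 gel filtration (100 mM phosphate pH 7, 150 mM NaCl); dialysed into 10 mM Tris-HCl pH 7.6, with 50 µM ZnSO4 added for NDM and VIM variants.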

Data set [9] deals with Bacteria. Briefly: Inhibition of VIM-52 (unknown origin) expressed in Escherichia coli BL21(DE3) at 10 uM. A digest of the protocol:
as §4

Data set [10] deals with Bacteria. The data set can be described thus: Inhibition of NDM-9 (unknown origin) expressed in Escherichia coli BL21(DE3) at 10 uM. Summed up:
as §4

For data set [11], the system named is Bacteria. Briefly: Inhibition of NDM-4 (unknown origin) expressed in Escherichia coli BL21(DE3) at 10 uM. A digest of the protocol:
as §4

The nature of data set [12]: Metabolic stability in mouse liver microsomes at 5 uM after 45 min absence of NADPH by UPLC-MS/MS analysis. In kind it is ADME, Microsome. The conditions noted are these: read-out: Stabilty. A digest of the protocol:
(§5)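 Test compound at 5 µM with 0.5 mg/mL pooled male mouse liver microsomes in 0.1 M phosphate pH 7.4 at 37 °C. Reaction started with 1 mM NADPH and sampled at 0–45 min in duplicate; a no-NADPH control was run. Quenched with cold acetonitrile; parent measured by UPLC-MS/MS (MRM). t1/2 from log-linear decay; CLint per mg microsomal protein.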

Data set [13] has as its target Class A carbapenemase KPC-2 (Escherichia coli) (UniProt A8DS27). The data set can be described thus: Inhibition of KPC-2 (unknown origin) expressed in Escherichia coli BL21 (DE3) at 10 uM incubated for 3 mins by spectrophotometric analysis relative to control. A digest of the protocol:
as §3

A short description of data set [14]: Inhibition of OXA-48 (unknown origin) expressed in Escherichia coli BL21 (DE3) incubated for 3 mins by spectrophotometric analysis. Further details: species or system Bacteria. As to conditions: read-out: Ki. A digest of the protocol:
(§6)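 OXA-48 at 5.8 nM (His-tagged, expressed in BL21(DE3), purified in K2SO4 buffers) in 100 mM phosphate pH 7 plus 50 mM NaHCO3. Inhibitor preincubated 3 min; substrate 100 µM imipenem; initial velocities at 297 nm, 600 s, 25 °C. Seven inhibitor concentrations in triplicate give IC50, converted to Ki by Cheng–Prusoff; percent inhibition at 10 µM.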

The next data set deals with HCT-116. The data set can be described thus: Cytotoxicity against human HCT-116 cells assessed as reduction in cell viability measured after 72 hrs by MTS assay. As to conditions: HCT-116, 72 h. In kind it is cell-based. A digest of the protocol:
as §2

For data set [15], the system named is Bacteria. The data set can be described thus: Inhibition of OXA-48 (unknown origin) expressed in Escherichia coli BL21 (DE3) at 10 uM incubated for 3 mins by spectrophotometric analysis relative to control. Summed up:
as §6

Data set [16] is described as follows: Metabolic stability in mouse liver microsomes at 5 uM assessed as intrinsic clearance measured per mg protein by UPLC-MS/MS analysis. In kind it is ADME, Microsome. The conditions noted are these: read-out: CLH. A digest of the protocol: as §5
The test system of data set [17] is Bacteria. Briefly: Inhibition of CTX-M-15 (unknown origin) expressed in Escherichia coli BL21(DE3) at 10 uM. Summed up: as §4
Data set [18] concerns Bacteria. Briefly: Inhibition of CMY-2 (unknown origin) expressed in Escherichia coli BL21(DE3) at 10 uM. A digest of the protocol: as §4
The test system of data set [19] is Bacteria. The data set can be described thus: Inhibition of NDM-7 (unknown origin) expressed in Escherichia coli BL21(DE3) at 10 uM. A digest of the protocol: as §4
The subject of data set [20] is Bacteria. Briefly: Inhibition of NDM-1 (unknown origin) expressed in Escherichia coli BL21 (DE3) at 10 uM incubated for 3 mins by spectrophotometric analysis relative to control. A digest of the protocol:
as §1

Data set [21] concerns Escherichia coli. Briefly: Potentiation of imipenem-induced antibacterial activity against Escherichia coli clinical isolate GUE expressing NDM-1 assessed as imipenem MIC at 100 uM incubated for 18 to 24 hrs by broth microdilution method (reference value: 16 ug/ml). As to conditions: time 18-24 hrs. It is filed as functional.
Data set [22] deals with Escherichia coli. Briefly: Potentiation of imipenem-induced antibacterial activity against Escherichia coli clinical isolate GUE expressing NDM-1 assessed as fold change in imipenem MIC at 50 uM incubated for 18 to 24 hrs by broth microdilution method. In kind it is functional. The conditions noted are these: time 18-24 hrs.
Data set [23] concerns Escherichia coli. The data set can be described thus: Potentiation of imipenem-induced antibacterial activity against Escherichia coli clinical isolate GUE expressing NDM-1 assessed as fold change in imipenem MIC at 200 uM incubated for 18 to 24 hrs by broth microdilution method. It is filed as functional. As to conditions: time 18-24 hrs.

Regarding `CN1CCN(NC(=O)CN2C(=O)/C(=C/c3c(Cl)ccc(Cl)c3Cl)SC2=S)CC1`, the 50% inhibitory concentration (IC50) in data set [1] came out at 9440 nM.

With `N[C@H](CN[C@H](CN[C@@H](CC(=O)O)C(=O)O)C(=O)O)C(=O)O`, it took 4000 nM to reach half-maximal inhibition in [2] (IC50).

The molecule `O=C(O)c1ncsc1NS(=O)(=O)c1cccnc1` registered an IC50 in [3] of 2670 nM.

As to `Oc1ccc(N2/C(=N/c3ccc(I)cc3)CC2c2ccc(Cl)cc2Cl)cc1` (racemic), the minimum inhibitory concentration (MIC) with Escherichia coli [4] amounted to 4 µg/mL; in the data set on Escherichia coli [5] it was 8 µg/mL; in the data set on Escherichia coli [21], 4 µg/mL. The inhibition constant Ki was found to be 70 nM in data set [6], 280 nM in data set [7] and 70 nM in [14]. Further, the 50% inhibitory concentration (IC50) is 19900 nM in the data set on MRC5 and 32300 nM in the data set on HCT-116. In addition, the inhibition in the data set on Bacteria [8] is 100%; in the data set with Bacteria [9], 0%; in the data set with Bacteria [10], 100%; in the data set with Bacteria [11] it was 100%; in data set [13] it was > 50%; in the data set with Bacteria [15] it was > 50%. Also, the inhibition was 83% in the data set on Bacteria [17], 86% in the data set on Bacteria [18], 100% in the data set with Bacteria [19] and > 50% in the data set with Bacteria [20]. For the same molecule, in data set [12], the remaining at 0.75 h, 5 µM came to 96%. Besides, in data set [16], the microsomal CLint at 5 µM is 13.9 µL/min/mg.

With `CCOc1ccc(N2/C(=N/c3ccc(OC)cc3)CC2c2ccc3ccccc3c2)cc1` (racemic), the inhibition constant Ki in data set [6] amounted to 270 nM; in data set [7], 1810 nM; in [14], 840 nM. The inhibition (in data set [13]; with Bacteria [15]; with Bacteria [20]) was > 50% each time.

Turning to `CCOc1ccc(N2/C(=N/c3ccc(I)cc3)CC2c2ccc3ccccc3c2)cc1` (racemic), the Ki was 250 nM in data set [6], 1840 nM in data set [7] and 700 nM in data set [14]. Further, the inhibition (in data set [13]; in the data set on Bacteria [15]; in the data set with Bacteria [20]) was > 50% each time.

For the molecule `Clc1ccc(C2C/C(=N\c3ccc(I)cc3)N2c2ccc(OCc3ccccc3)cc2)c(Cl)c1` (racemic), the minimum inhibitory concentration (MIC) in the data set with Escherichia coli [4] came out at 4 µg/mL; in the data set with Escherichia coli [5], 16 µg/mL; with Escherichia coli [21], 2 µg/mL. For the same molecule, the inhibition constant Ki was 360 nM in data set [6] and 3690 nM in data set [7]. In addition, the half-inhibitory concentration (IC50) with MRC5 and in the data set on HCT-116 was > 100000 nM each time. The remaining at 0.75 h, 5 µM in [12] worked out at 100%. Also, the results for the inhibition (in data set [13]; with Bacteria [15]; with Bacteria [20]) were > 50%, 41% and > 50%, respectively. Also, the microsomal CLint at 5 µM in data set [16] is 7.6 µL/min/mg. In the data set on Escherichia coli [22], the “fold change (FC)” value is on record as 4.

As for `COc1ccc(N2/C(=N/c3ccc(I)cc3)CC2c2ccc(Cl)cc2Cl)cc1` (racemic), the MIC with Escherichia coli [4], with Escherichia coli [5] and in the data set on Escherichia coli [21] was 16 µg/mL throughout. The results for the inhibition constant (Ki) in data set [6], in data set [7] and in [14] were 220 nM, 1890 nM and 910 nM, respectively. For the same molecule, the concentration for half-maximal inhibition (IC50) in the data set on MRC5 and in the data set on HCT-116 was > 100000 nM each time. In addition, in data set [12], the remaining at 0.75 h, 5 µM was determined as 83%. The inhibition (in [13]; with Bacteria [15]; in the data set with Bacteria [20]) was > 50% in each case. For the same molecule, in data set [16], the microsomal CLint at 5 µM is 2 µL/min/mg. Further, the “fold change (FC)” value with Escherichia coli [23] is recorded as 2.

Turning to `COc1ccc(N2/C(=N/c3ccc(I)cc3)CC2c2ccc3ccccc3c2)cc1` (racemic), the Ki in data set [6] worked out at 230 nM; in data set [7], 1580 nM; in data set [14], 850 nM. Moreover, the inhibition (in [13]; in the data set on Bacteria [15]; with Bacteria [20]) was > 50% throughout.

Take `COc1ccc(N2/C(=N/c3ccc(I)cc3)CC2c2ccc(I)cc2)cc1` (racemic): the results for the Ki in data set [6], in data set [7] and in data set [14] were 370 nM, 5660 nM and 510 nM, respectively. Moreover, the inhibition (in [13]; in the data set with Bacteria [15]; in the data set with Bacteria [20]) was > 50% each time.

Consider `COc1ccc(N2/C(=N/c3ccc(I)cc3)CC2c2ccc(F)cc2)cc1` (racemic), for which the Ki in data set [6] was determined as 500 nM; in data set [7], 6490 nM; in data set [14], 450 nM. In addition, the inhibition (in data set [13]; in the data set on Bacteria [15]; with Bacteria [20]) was > 50% throughout.

Regarding `COc1ccc(N2/C(=N/c3ccc(Br)cc3)CC2c2ccc3ccccc3c2)cc1` (racemic), the Ki is 520 nM in [6], 5230 nM in data set [7] and 390 nM in data set [14]. Besides, the inhibition (in data set [13]; with Bacteria [15]; in the data set on Bacteria [20]) was > 50% in each case.
